Laboratory results published in ChEMBL document CHEMBL4428038, “Overcoming chloroquine resistance in malaria: Design, synthesis and structure-activity relationships of novel chemoreversal agents” (Eur J Med Chem, 2016).
The source made the active and inactive calls.

Experiments:
Plasmodium falciparum [1] = assay: Intrinsic antimalarial activity against chloroquine-sensitive Plasmodium falciparum HB3 isolate MRA-155 assessed as reduction in parasite viability at 500 nM; type: functional, organism-based
Plasmodium falciparum K1 = assay: Inhibition of CRT CVIET haplotype mutant in Plasmodium falciparum K1 isolate MRA-159 infected in erythrocytes assessed as chloroquine-coumarin probe accumulation at 10 uM after 10 hrs by Hoechst 33342 staining based flow cytometry (reference value: 35.57 +/- 3.84%); type: cell-based; set-up: scale not given: the % may be the effect or the level left
Outline: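 Infected erythrocyte cultures at 2.5% hematocrit and 7–12% parasitemia, synchronized to late-ring/early-trophozoite stage, were incubated with chloroquine-coumarin probe plus test agent for 10 h at 37 C. Cells were then washed, resuspended in PBS and read by flow cytometry (405 nm excitation, 450/50 filter). Hoechst-stained duplicate wells set parasitemia. Uptake = % infected erythrocytes fluorescent. Controls: PBS (negative), desipramine and parent compound (positive). ≥3 independent experiments; mean ± SEM.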

Plasmodium falciparum [2] = assay: Intrinsic antimalarial activity against chloroquine/artemisinin-resistant Plasmodium falciparum NHP4773 harboring CRT K76T mutant assessed as reduction in parasite viability at 500 nM; type: functional, organism-based
Plasmodium falciparum [3] = assay: Intrinsic antimalarial activity against chloroquine-resistant Plasmodium falciparum Dd2 isolate MRA-156 harboring CRT K76T mutant assessed as reduction in parasite viability at 500 nM; type: functional, organism-based
Plasmodium falciparum [4] = assay: Intrinsic antimalarial activity against intermediate chloroquine-resistant Plasmodium falciparum 7G8 isolate MRA-154 harboring CRT SVMNT haplotype mutant assessed as reduction in parasite viability at 500 nM; type: functional, organism-based
Plasmodium falciparum [5] = assay: Intrinsic antimalarial activity against chloroquine-resistant Plasmodium falciparum NHP4559 harboring CRT K76T mutant assessed as reduction in parasite viability at 500 nM; type: functional, organism-based
Plasmodium falciparum [6] = assay: Intrinsic antimalarial activity against chloroquine-sensitive Plasmodium falciparum 3D7 isolate MRA-102 assessed as reduction in parasite viability at 500 nM; type: functional, organism-based
Plasmodium falciparum [7] = assay: Intrinsic antimalarial activity against chloroquine-resistant Plasmodium falciparum K1 isolate MRA-159 harboring CRT CVIET haplotype mutant assessed as reduction in parasite viability at 500 nM; type: functional, organism-based
Plasmodium falciparum [8] = assay: Intrinsic antimalarial activity against chloroquine/artemisinin-resistant Plasmodium falciparum ARS272 harboring CRT K76T mutant assessed as reduction in parasite viability at 500 nM; type: functional, organism-based
Plasmodium falciparum [9] = assay: Intrinsic antimalarial activity against chloroquine/artemisinin-resistant Plasmodium falciparum ARS233 harboring CRT K76T mutant assessed as reduction in parasite viability at 500 nM; type: functional, organism-based

Measured: Activity

CC(C)(C)OC(=O)N1CCN(C2Cc3ccccc3Sc3ccc(Cl)cc32)CC1 (stereo unspecified)
inactive: Plasmodium falciparum [1] | Plasmodium falciparum [2] | Plasmodium falciparum [3] | Plasmodium falciparum [4] | Plasmodium falciparum [5] | Plasmodium falciparum [6] | Plasmodium falciparum [7] | Plasmodium falciparum [8] | Plasmodium falciparum [9]
43.4%: Plasmodium falciparum K1

OC1(c2ccc(Cl)cc2)CCNCC1
27.5%: Plasmodium falciparum K1
inactive: Plasmodium falciparum [1] | Plasmodium falciparum [2] | Plasmodium falciparum [3] | Plasmodium falciparum [4] | Plasmodium falciparum [5] | Plasmodium falciparum [6] | Plasmodium falciparum [7] | Plasmodium falciparum [8] | Plasmodium falciparum [9]

CC(C)(C)OC(=O)NC1CCN(CCC(C#N)(c2ccccc2)c2ccccc2)CC1
inactive: Plasmodium falciparum [1] | Plasmodium falciparum [2] | Plasmodium falciparum [3] | Plasmodium falciparum [4] | Plasmodium falciparum [5] | Plasmodium falciparum [6] | Plasmodium falciparum [7] | Plasmodium falciparum [8] | Plasmodium falciparum [9]
38.8%: Plasmodium falciparum K1

O=C1C2CCN(CC2)C1C(c1ccccc1)c1ccccc1 (stereo unspecified)
inactive: Plasmodium falciparum [1] | Plasmodium falciparum [2] | Plasmodium falciparum [3] | Plasmodium falciparum [4] | Plasmodium falciparum [5] | Plasmodium falciparum [6] | Plasmodium falciparum [7] | Plasmodium falciparum [8] | Plasmodium falciparum [9]
49%: Plasmodium falciparum K1

O=C1Cc2ccccc2Sc2ccccc21
inactive: Plasmodium falciparum [1] | Plasmodium falciparum [2] | Plasmodium falciparum [3] | Plasmodium falciparum [4] | Plasmodium falciparum [5] | Plasmodium falciparum [6] | Plasmodium falciparum [7] | Plasmodium falciparum [8] | Plasmodium falciparum [9]
50.7%: Plasmodium falciparum K1

NC(=O)C(CCN1CCCCC1)(c1ccccc1)c1ccccc1
63.2%: Plasmodium falciparum K1
inactive: Plasmodium falciparum [1] | Plasmodium falciparum [2] | Plasmodium falciparum [3] | Plasmodium falciparum [4] | Plasmodium falciparum [5] | Plasmodium falciparum [6] | Plasmodium falciparum [7] | Plasmodium falciparum [8] | Plasmodium falciparum [9]

Ic1ccccc1CNCC(c1ccccc1)c1ccccc1
inactive: Plasmodium falciparum [1] | Plasmodium falciparum [2] | Plasmodium falciparum [3] | Plasmodium falciparum [4] | Plasmodium falciparum [5] | Plasmodium falciparum [6] | Plasmodium falciparum [7] | Plasmodium falciparum [8] | Plasmodium falciparum [9]
50.9%: Plasmodium falciparum K1

c1ccc(CNC2C3CCN(CC3)C2Cc2ccccc2)cc1 (mixture of isomers)
74.4%: Plasmodium falciparum K1
inactive: Plasmodium falciparum [1] | Plasmodium falciparum [2] | Plasmodium falciparum [3] | Plasmodium falciparum [4] | Plasmodium falciparum [5] | Plasmodium falciparum [6] | Plasmodium falciparum [7] | Plasmodium falciparum [8] | Plasmodium falciparum [9]

O=C1/C(=C/c2ccccc2)N2CCC1CC2
39%: Plasmodium falciparum K1
inactive: Plasmodium falciparum [1] | Plasmodium falciparum [2] | Plasmodium falciparum [3] | Plasmodium falciparum [4] | Plasmodium falciparum [5] | Plasmodium falciparum [6] | Plasmodium falciparum [7] | Plasmodium falciparum [8] | Plasmodium falciparum [9]

O=C1Cc2ccccc2Sc2ccc(Cl)cc21
inactive: Plasmodium falciparum [1] | Plasmodium falciparum [2] | Plasmodium falciparum [3] | Plasmodium falciparum [4] | Plasmodium falciparum [5] | Plasmodium falciparum [6] | Plasmodium falciparum [7] | Plasmodium falciparum [8] | Plasmodium falciparum [9]
49.1%: Plasmodium falciparum K1

N#CC(CCN1CCC(O)CC1)(c1ccccc1)c1ccccc1
63.9%: Plasmodium falciparum K1
inactive: Plasmodium falciparum [1] | Plasmodium falciparum [2] | Plasmodium falciparum [3] | Plasmodium falciparum [4] | Plasmodium falciparum [5] | Plasmodium falciparum [6] | Plasmodium falciparum [7] | Plasmodium falciparum [8] | Plasmodium falciparum [9]

N[C@@H]1C2CCN(CC2)[C@@H]1Cc1ccccc1 (relative stereo)
40.1%: Plasmodium falciparum K1
inactive: Plasmodium falciparum [1] | Plasmodium falciparum [2] | Plasmodium falciparum [3] | Plasmodium falciparum [4] | Plasmodium falciparum [5] | Plasmodium falciparum [6] | Plasmodium falciparum [7] | Plasmodium falciparum [8] | Plasmodium falciparum [9]

NCC(CCN1CCN(c2ccc(F)cc2)CC1)(c1ccccc1)c1ccccc1
inactive: Plasmodium falciparum [1] | Plasmodium falciparum [2] | Plasmodium falciparum [3] | Plasmodium falciparum [4] | Plasmodium falciparum [5] | Plasmodium falciparum [6] | Plasmodium falciparum [7] | Plasmodium falciparum [8] | Plasmodium falciparum [9]
60.5%: Plasmodium falciparum K1

N#CC(CCN1CCN(c2ccc(F)cc2)CC1)(c1ccccc1)c1ccccc1
inactive: Plasmodium falciparum [1] | Plasmodium falciparum [2] | Plasmodium falciparum [3] | Plasmodium falciparum [4] | Plasmodium falciparum [5] | Plasmodium falciparum [6] | Plasmodium falciparum [7] | Plasmodium falciparum [8] | Plasmodium falciparum [9]
49%: Plasmodium falciparum K1

CSc1ccc2c(c1)C(=O)Cc1ccccc1S2
49.3%: Plasmodium falciparum K1
inactive: Plasmodium falciparum [1] | Plasmodium falciparum [2] | Plasmodium falciparum [3] | Plasmodium falciparum [4] | Plasmodium falciparum [5] | Plasmodium falciparum [6] | Plasmodium falciparum [7] | Plasmodium falciparum [8] | Plasmodium falciparum [9]

O=C1C2CCN(CC2)C1Cc1ccccc1 (stereo unspecified)
34.7%: Plasmodium falciparum K1
inactive: Plasmodium falciparum [1] | Plasmodium falciparum [2] | Plasmodium falciparum [3] | Plasmodium falciparum [4] | Plasmodium falciparum [5] | Plasmodium falciparum [6] | Plasmodium falciparum [7] | Plasmodium falciparum [8] | Plasmodium falciparum [9]

NC(=O)C(CCN1CCC(O)CC1)(c1ccccc1)c1ccccc1
51.3%: Plasmodium falciparum K1
inactive: Plasmodium falciparum [1] | Plasmodium falciparum [2] | Plasmodium falciparum [3] | Plasmodium falciparum [4] | Plasmodium falciparum [5] | Plasmodium falciparum [6] | Plasmodium falciparum [7] | Plasmodium falciparum [8] | Plasmodium falciparum [9]

NC(=O)C(CCN1CCN(c2ccc(F)cc2)CC1)(c1ccccc1)c1ccccc1
inactive: Plasmodium falciparum [1] | Plasmodium falciparum [2] | Plasmodium falciparum [3] | Plasmodium falciparum [4] | Plasmodium falciparum [5] | Plasmodium falciparum [6] | Plasmodium falciparum [7] | Plasmodium falciparum [8] | Plasmodium falciparum [9]
57.7%: Plasmodium falciparum K1

NCC(CCN1CCCCC1)(c1ccccc1)c1ccccc1
inactive: Plasmodium falciparum [1] | Plasmodium falciparum [2] | Plasmodium falciparum [3] | Plasmodium falciparum [4] | Plasmodium falciparum [5] | Plasmodium falciparum [6] | Plasmodium falciparum [7] | Plasmodium falciparum [8] | Plasmodium falciparum [9]
61%: Plasmodium falciparum K1

N#CC(CCN1CCC(N)CC1)(c1ccccc1)c1ccccc1
inactive: Plasmodium falciparum [1] | Plasmodium falciparum [2] | Plasmodium falciparum [3] | Plasmodium falciparum [4] | Plasmodium falciparum [5] | Plasmodium falciparum [6] | Plasmodium falciparum [7] | Plasmodium falciparum [8] | Plasmodium falciparum [9]
58%: Plasmodium falciparum K1

CNCCCN1c2ccccc2CCc2ccccc21
78.8%: Plasmodium falciparum K1

N#CC(CCN1CCC(O)(c2ccc(Cl)cc2)CC1)(c1ccccc1)c1ccccc1
inactive: Plasmodium falciparum [1] | Plasmodium falciparum [2] | Plasmodium falciparum [3] | Plasmodium falciparum [4] | Plasmodium falciparum [5] | Plasmodium falciparum [6] | Plasmodium falciparum [7] | Plasmodium falciparum [8] | Plasmodium falciparum [9]
25.9%: Plasmodium falciparum K1

N#CC(CCBr)(c1ccccc1)c1ccccc1
29.6%: Plasmodium falciparum K1
inactive: Plasmodium falciparum [1] | Plasmodium falciparum [2] | Plasmodium falciparum [3] | Plasmodium falciparum [4] | Plasmodium falciparum [5] | Plasmodium falciparum [6] | Plasmodium falciparum [7] | Plasmodium falciparum [8] | Plasmodium falciparum [9]

CC(C)(C)OC(=O)N1CCCC(N)C1 (stereo unspecified)
inactive: Plasmodium falciparum [1] | Plasmodium falciparum [2] | Plasmodium falciparum [3] | Plasmodium falciparum [4] | Plasmodium falciparum [5] | Plasmodium falciparum [6] | Plasmodium falciparum [7] | Plasmodium falciparum [8] | Plasmodium falciparum [9]
52.2%: Plasmodium falciparum K1
